Holding throughout (assay type): functional, cell-based
One assay relates to HepG2. Kind of assay: Cytotoxicity against human HepG2 cells after 24 hrs by SRB assay. Particulars: HepG2, 24 h. The gist of the method: (§1)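 Monolayer cultures kept in RPMI-1640 with 5% heat-inactivated FBS, 2 mM glutamine, penicillin 100 U/mL and streptomycin, at 37 °C in humidified 5% CO₂. Exponentially growing cells were obtained by plating 1.5×10^5 cells/mL and incubating 24 h before treatment. Vehicle controls received DMSO at 0.5%, the maximum used in each assay.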
(In general: Sulforhodamine B stains cellular protein and so reports cell mass.)

Assay [1] is described as follows: Cytotoxicity against human HONE1 cells after 24 hrs by SRB assay. As to conditions: HONE1, 24 h. The gist of the method:
as §1

Assay [2] can be described thus: Cytotoxicity against human MCF cells after 24 hrs by SRB assay. The gist of the method:
as §1

Another assay deals with NUGC. Briefly: Cytotoxicity against human NUGC cells after 24 hrs by SRB assay. The gist of the method: as §1
Assay [3] in a line: Cytotoxicity against human DLD1 cells after 24 hrs by SRB assay. Particulars: DLD-1, 24 h. The gist of the method: as §1
Assay [4] is described as follows: Cytotoxicity against human HA22T cells after 24 hrs by SRB assay. The gist of the method:
as §1

The nature of assay [5]: Cytotoxicity against human WI38 cells after 24 hrs by SRB assay. As to conditions: WI-38, 24 h. Summed up:
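Normal fibroblasts were grown as monolayer in RPMI-1640 with 5% heat-inactivated FBS, 2 mM glutamine, penicillin 100 U/mL and streptomycin, at 37 °C in humidified 5% CO₂. Untreated control cells were exposed to the maximum DMSO vehicle concentration (0.5%) used in each assay.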

One may read the IC50 as the concentration at which inhibition is half-maximal. High values mean lower potency, low ones higher potency. Turning to `c1ccc(-c2nn3c(-c4ccncc4)nnc3s2)cc1`, the IC50 in the assay on HepG2 stood at 1360 nM; in assay [1], 2430 nM; in assay [2], 1540 nM; with NUGC, 1280 nM; in assay [3], 3360 nM; in assay [4], 1260 nM.
For the compound `Clc1ccccc1-c1nn2c(-c3ccncc3)nnc2s1`, the IC50 came to 1330 nM in the assay with HepG2; 1170 nM in assay [1]; 2180 nM in assay [2]; 3220 nM in the assay on NUGC; 2660 nM in assay [3]; 1260 nM in assay [4].
Turning to `Clc1ccc(-c2nn3c(-c4ccncc4)nnc3s2)c(Cl)c1`, the IC50 in the assay with HepG2 was determined as 2260 nM; in assay [1] it was 1170 nM; in assay [2], 3220 nM; in the assay on NUGC, 2160 nM; in assay [3], 1190 nM; in assay [4], 3070 nM.
For the compound `c1ccc(C2=Nn3c(nnc3-c3ccncc3)SC2)cc1`, the IC50 turned out to be 469 nM with HepG2; 110 nM in assay [1]; 80 nM in assay [2]; 59 nM in the assay on NUGC; 2350 nM in assay [3]; 122 nM in assay [4].
`Clc1ccc(-c2nn3c(-c4ccncc4)nnc3s2)cc1`: the IC50 with HepG2 turned out to be 1230 nM; in assay [1], 488 nM; in assay [2], 1620 nM; in the assay with NUGC, 25 nM; in assay [3], 49 nM; in assay [4], 120 nM.
With `CC(=O)Nn1c(S)nnc1-c1ccncc1`, the IC50 amounted to 53 nM with HepG2; 1180 nM in assay [1]; 2100 nM in assay [2]; 44 nM in the assay with NUGC; 42 nM in assay [3]; 166 nM in assay [4].
Turning to `O=C(Nn1c(S)nnc1-c1ccncc1)c1ccc([N+](=O)[O-])cc1`, the IC50 was determined as 89 nM with HepG2; 2280 nM in assay [1]; 1090 nM in assay [2]; 360 nM in the assay with NUGC; 266 nM in assay [3]; 1110 nM in assay [4].
As to `Brc1ccc(C2=Nn3c(nnc3-c3ccncc3)SC2)cc1`, the IC50 with HepG2 came out at 2290 nM; in assay [1], 1780 nM; in assay [2], 2270 nM; in the assay on NUGC it was 2490 nM; in assay [3] it was 2380 nM; in assay [4], 2060 nM.
For the compound `Cc1nn2c(-c3ccncc3)nnc2s1`, the IC50 in the assay with HepG2 came to 2740 nM; in assay [1], 1080 nM; in assay [2] it was 219 nM; in assay [5], 650 nM; in the assay with NUGC, 2190 nM; in assay [3], 3280 nM. In assay [4], this compound returned an IC50 of 1720 nM.
Take `S=C(Nc1ccc(Cl)cc1)Nn1c(S)nnc1-c1ccncc1`: the IC50 amounted to 2020 nM in the assay on HepG2; 1220 nM in assay [1]; 3230 nM in assay [2]; 2190 nM in assay [5]; 2120 nM with NUGC; 2250 nM in assay [3]. Further, half-maximal inhibition in assay [4] (IC50) was put at 2010 nM.
Turning to `COc1ccc(NC(=S)Nn2c(S)nnc2-c2ccncc2)cc1`, the IC50 came to 1300 nM with HepG2; 2270 nM in assay [1]; 1670 nM in assay [2]; 1820 nM in the assay on NUGC; 2290 nM in assay [3]; 2370 nM in assay [4].
As for `Cc1ccc(NC(=S)Nn2c(S)nnc2-c2ccncc2)cc1`, the IC50 in the assay on HepG2 came out at 1230 nM; in assay [1] it was 1290 nM; in assay [2], 2170 nM; in the assay on NUGC, 2770 nM; in assay [3], 2150 nM; in assay [4], 2380 nM.
Turning to `S=C(Nc1ccc(Br)cc1)Nn1c(S)nnc1-c1ccncc1`, the IC50 turned out to be 2780 nM in the assay with HepG2; 1680 nM in assay [1]; 1590 nM in assay [2]; 1290 nM in assay [5]; 3290 nM in the assay with NUGC; 3270 nM in assay [3]. The compound further registered an IC50 in assay [4] of 3200 nM.
As for `Clc1ccc(Nc2nn3c(-c4ccncc4)nnc3s2)cc1`, the IC50 is 1980 nM with HepG2; 2260 nM in assay [1]; 1260 nM in assay [2]; 1290 nM in the assay with NUGC; 3260 nM in assay [3]; 3070 nM in assay [4].
Regarding `COc1ccc(Nc2nn3c(-c4ccncc4)nnc3s2)cc1`, the IC50 with HepG2 was found to be 333 nM; in assay [1], 2220 nM; in assay [2], 215 nM; with NUGC it was 56 nM; in assay [3], 128 nM; in assay [4] it was 282 nM.
Consider `Cc1ccc(Nc2nn3c(-c4ccncc4)nnc3s2)cc1`, for which the IC50 came to 312 nM in the assay with HepG2; 3280 nM in assay [1]; 120 nM in assay [2]; 480 nM in assay [5]; 540 nM in the assay on NUGC; 1380 nM in assay [3]. The compound also came in with an IC50 in assay [4] of 277 nM.
Regarding `Brc1ccc(Nc2nn3c(-c4ccncc4)nnc3s2)cc1`, the IC50 in the assay with HepG2 amounted to 128 nM; in assay [1], 2220 nM; in assay [2], 229 nM; in the assay with NUGC it was 136 nM; in assay [3] it was 320 nM; in assay [4], 782 nM.
In the case of `N#CN=C(NCCCCCCOc1ccc(Cl)cc1)Nc1ccncc1` [CHS-828], the IC50 stood at 15 nM in assay [1] and 18 nM in assay [2].

These data come from ChEMBL document CHEMBL3352138, “Synthesis of novel 1,2,4-triazoles, triazolothiadiazines and triazolothiadiazoles as potential anticancer agents” (Eur J Med Chem, 2014).
